# Results gathered from unrelated publications.
# Lines come from different studies, so protocols differ.
# CYP2D6: Cytochrome P450 2D6 (CYP2D6, Homo sapiens, UniProt P10635)
Compound,tested on,assay,test system,conditions,measurement,value
Cc1ccc(C(CS(=O)(=O)c2ccccc2)=NNc2nc(-c3ccc(OCCCCOc4ccc(-c5csc(NN=C(CS(=O)(=O)c6ccccc6)c6ccc(C)cc6)n5)cc4)cc3)cs2)cc1,WM 266-4,"cell growth or viability, MTT",,"1.6 µg, 48 h",viability,64.3%
COC(=O)C1CCN(C(=O)c2cccc(NCc3cnc4nc(N)nc(N)c4n3)c2)CC1,CYP2D6,"enzyme activity, inhibitor, luciferase",,10 µM,inhibition,-11.1%
Cc1ccc(C(CS(=O)(=O)c2ccccc2)=NNc2nc(C)c(N=Nc3cccc(C)c3)s2)cc1,WM 266-4,"cell growth or viability, MTT",,"1.6 µg, 48 h",viability,52.6%
CCOC(=O)C1CCN(C(=O)c2ccc(N(CC)Cc3cnc4nc(N)nc(N)c4n3)cc2)CC1,CYP2D6,"enzyme activity, inhibitor, luciferase",,10 µM,inhibition,-4.18%
Oc1c(-n2ccnn2)cnn1-c1cc(N2CCOCC2)ncn1,,,"female dog, plasma","oral, 1.5 mg/kg",half-life,2.2 h
CNC(=O)c1cc(Oc2ccc(NC(=O)Nc3ccc(Cl)c(C(F)(F)F)c3)cc2)ccn1,WM 266-4,"cell growth or viability, MTT",,"1.6 µg, 48 h",viability,58.5%
CC(C)(O)c1coc(S(=O)(=O)NC(=O)Nc2c3c(cc4c2CCC4)CCC3)c1,J774.A1,"cell growth or viability, MTT",,"10 µM, 4 h",viability,94.9%
O=C(NCCN1CCCC1)c1cc(-c2ccc(CN3CCOCC3)cc2)nc2ccc(F)cc12,,,"male beagle dog, blood","oral, 3 mg/kg",half-life,20 h
COc1cc2c3c(n(CCCN4CCOCC4)c(=O)c2cc1OC)-c1cc2c(cc1C3=O)OCO2,,,"female beagle dog, plasma","intravenous, 10 mg/m², infusion",half-life,8 h
CC[C@@H]1CN(C(=O)NCC(F)(F)F)C[C@@H]1c1cnc2cnc3[nH]ccc3n12,,,"beagle dog, plasma","oral, 1 mg/kg, single dose",AUC(0-t),558 ng·h/mL
C#C[C@]1(CO)O[C@@H](n2cnc3c(N)nc(F)nc32)C[C@@H]1O,Ca-Ski,"cell growth or viability, MTT",,24 h,CC50,> 50 µg/mL
COCCc1ccc(OCC(O)CNC(C)C)cc1 (stereo not shown),CYP2D6,,"human, plasma","oral, 100 mg, single dose, healthy volunteers",Cmax,123 ng/mL
Cc1nc(-c2cnc(NC(C)C)n(C)c2=O)ccc1Oc1ccnc(-c2cnn(C)c2)c1,,,"male beagle dog, plasma","oral, 3 mg/kg",AUC(0-t),7030 ng·h/mL
